# Assay results as given in ChEMBL document CHEMBL1629636, “In vitro susceptibility of Borrelia spielmanii to antimicrobial agents commonly used for treatment of Lyme disease” (2009).
# What was measured:
# Assay type in all cases: functional
# [1] = system: Borrelia burgdorferi; assay: Antimicrobial activity against Borrelia burgdorferi isolate LW2 after 72 hrs by colorimetric assay; details: Borreliella burgdorferi, isolate LW2, 72 h
# Outline: (§1)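 Tested in microtiter trays preloaded with lyophilized antibiotics; clinical isolates were low-passage (10 to 20 passages). MIC was read by colorimetric assay after 72 h. MBC was defined as 100% killing in liquid medium at 72 h: aliquots from vials showing no growth were diluted 1:1,000 in BSK and checked for regrowth after 3 weeks of subculture. Values are medians of three independent experiments on separate days.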
# [2] = system: Borrelia garinii; assay: Antimicrobial activity against Borrelia garinii isolate M2094 after 72 hrs by colorimetric assay; details: Borreliella garinii, isolate M2094, 72 h; outline: as §1
# [3] = system: Borrelia afzelii; assay: Antimicrobial activity against Borrelia afzelii isolate G600 after 72 hrs by colorimetric assay; details: Borreliella afzelii, isolate G600, 72 h; outline: as §1
# [4] = system: Borrelia spielmanii; assay: Antimicrobial activity against Borrelia spielmanii isolate PHap after 72 hrs by colorimetric assay; details: Borreliella spielmanii; outline: as §1
# [5] = system: Borrelia spielmanii; assay: Antimicrobial activity against Borrelia spielmanii isolate PMew after 72 hrs by colorimetric assay; details: Borreliella spielmanii; outline: as §1
# [6] = system: Borrelia garinii; assay: Antimicrobial activity against Borrelia garinii isolate PSth after 72 hrs by colorimetric assay; details: Borreliella garinii; outline: as §1
# [7] = system: Borrelia spielmanii; assay: Antimicrobial activity against Borrelia spielmanii isolate PJes after 72 hrs by colorimetric assay; details: Borreliella spielmanii; outline: as §1
# [8] = system: Borrelia spielmanii; assay: Antimicrobial activity against Borrelia spielmanii isolate PAnz after 72 hrs by colorimetric assay; details: Borreliella spielmanii; outline: as §1
# [9] = system: Borrelia spielmanii; assay: Antimicrobial activity against Borrelia spielmanii isolate PSig2 after 72 hrs by colorimetric assay; details: Borreliella spielmanii, isolate PSig2, 72 h; outline: as §1
# [10] = system: Borrelia spielmanii; assay: Antimicrobial activity against Borrelia spielmanii isolate TIsar3 after 72 hrs by colorimetric assay; details: Borreliella spielmanii, isolate TIsar3, 72 h; outline: as §1
# [11] = system: Staphylococcus aureus; assay: Antimicrobial activity against Staphylococcus aureus ATCC 29213 after 72 hrs by colorimetric assay; details: ATCC 29213, 72 h
# Outline: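 Quality-control MIC followed the CLSI method with two changes: BSK medium was used, and the antibiotic-medium preparation was preincubated for 48 h before testing. Tests were run on three different days, and the MIC reported is the median of the three.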
# [12] = Antimicrobial activity against Borrelia spielmanii A14S after 72 hrs by colorimetric assay; details: Borreliella spielmanii
# Outline: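 Low-passage isolates (10 to 20 passages) grown in BSK medium were tested in microtiter trays precoated with lyophilized antimicrobials. MIC was read colorimetrically after 72 h. Independent experiments were run on three different days, and the MIC reported is the median of the three.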
# [13] = system: Borrelia afzelii; assay: Antimicrobial activity against Borrelia afzelii isolate G1039 after 72 hrs by colorimetric assay; details: Borreliella afzelii, isolate G1039, 72 h; outline: as §1
# [14] = system: Borrelia spielmanii; assay: Antimicrobial activity against Borrelia spielmanii isolate PC-Eq17 after 72 hrs by colorimetric assay; details: Borreliella spielmanii, isolate PC-Eq17, 72 h; outline: as §1
# [15] = system: Borrelia; assay: Antimicrobial activity against Borrelia clinical isolate after 72 hrs by colorimetric assay; details: for MIC90: Borrelia, 72 h; outline: as §1
# [16] = system: Borrelia spielmanii; assay: Antimicrobial activity against Borrelia spielmanii isolate TIsar2 after 72 hrs by colorimetric assay; details: Borreliella spielmanii, isolate TIsar2, 72 h; outline: as §1
# [17] = system: Borrelia garinii; assay: Antimicrobial activity against Borrelia garinii isolate G1 after 72 hrs by colorimetric assay; details: Borreliella garinii, isolate G1, 72 h; outline: as §1
# [18] = Antimicrobial activity against Borrelia burgdorferi B31 after 72 hrs by colorimetric assay; details: Borreliella burgdorferi; outline: as §1
# [19] = system: Borrelia spielmanii; assay: Antimicrobial activity against Borrelia spielmanii isolate PMai after 72 hrs by colorimetric assay; details: Borreliella spielmanii; outline: as §1
# [20] = system: Borrelia afzelii; assay: Antimicrobial activity against Borrelia afzelii isolate FEM1 after 72 hrs by colorimetric assay; details: Borreliella afzelii, isolate FEM1, 72 h; outline: as §1
SMILES,MBC [1],MIC [1],MBC [2],MIC [2],MBC [3],MIC [3],MBC [4],MIC [4],MBC [5],MIC [5],MBC [6],MIC [6],MBC [7],MIC [7],MBC [8],MIC [8],MBC [9],MIC [9],MBC [10],MIC [10],also measured
CC1(C)S[C@@H]2[C@H](NC(=O)[C@H](N)c3ccc(O)cc3)C(=O)N2[C@H]1C(=O)O [AMOXICILLIN],4 µg/mL,1 µg/mL,16 µg/mL,0.25 µg/mL,4 µg/mL,1 µg/mL,> 16 µg/mL,2 µg/mL,> 16 µg/mL,1 µg/mL,8 µg/mL,0.125 µg/mL,16 µg/mL,0.25 µg/mL,16 µg/mL,0.25 µg/mL,16 µg/mL,0.5 µg/mL,4 µg/mL,2 µg/mL,MIC [11]: 2 µg/mL; MBC [12]: 16 µg/mL; MIC [12]: 0.25 µg/mL; MBC [13]: 8 µg/mL; MIC [13]: 0.5 µg/mL; MBC [14]: > 16 µg/mL; MIC [14]: 0.5 µg/mL; MBC90 [15]: >16 µg/mL; MIC90 [15]: 2 µg/mL; MBC [16]: 16 µg/mL; MIC [16]: ≤ 0.125 µg/mL; MBC [17]: 16 µg/mL; MIC [17]: ≤ 0.125 µg/mL; MBC [18]: 16 µg/mL; MIC [18]: 0.5 µg/mL; MBC [19]: 8 µg/mL; MIC [19]: 2 µg/mL; MBC [20]: 4 µg/mL; MIC [20]: 4 µg/mL
CO/N=C(\C(=O)N[C@@H]1C(=O)N2C(C(=O)O)=C(COC(N)=O)CS[C@H]12)c1ccco1 [CEFUROXIME],8 µg/mL,0.125 µg/mL,> 8 µg/mL,0.125 µg/mL,4 µg/mL,0.25 µg/mL,> 8 µg/mL,0.25 µg/mL,> 8 µg/mL,0.125 µg/mL,> 8 µg/mL,0.125 µg/mL,8 µg/mL,0.125 µg/mL,> 8 µg/mL,0.125 µg/mL,8 µg/mL,0.125 µg/mL,4 µg/mL,0.5 µg/mL,MIC [11]: 2 µg/mL; MBC [12]: 8 µg/mL; MIC [12]: 0.125 µg/mL; MBC [13]: 8 µg/mL; MIC [13]: 0.125 µg/mL; MBC [14]: > 8 µg/mL; MIC [14]: 0.125 µg/mL; MBC90 [15]: >8 µg/mL; MIC90 [15]: 0.25 µg/mL; MBC [16]: 2 µg/mL; MIC [16]: 0.125 µg/mL; MBC [17]: > 8 µg/mL; MIC [17]: 0.125 µg/mL; MBC [18]: > 8 µg/mL; MIC [18]: 0.125 µg/mL; MBC [19]: 8 µg/mL; MIC [19]: 0.125 µg/mL; MBC [20]: > 8 µg/mL; MIC [20]: 0.5 µg/mL
C[C@H]1c2cccc(O)c2C(=O)C2=C(O)[C@]3(O)C(=O)C(C(N)=O)=C(O)[C@@H](N(C)C)[C@@H]3[C@@H](O)[C@@H]21.O [DOXYCYCLINE],32 µg/mL,0.125 µg/mL,16 µg/mL,0.25 µg/mL,2 µg/mL,0.25 µg/mL,16 µg/mL,0.0625 µg/mL,16 µg/mL,0.5 µg/mL,32 µg/mL,0.25 µg/mL,8 µg/mL,0.125 µg/mL,8 µg/mL,0.0625 µg/mL,8 µg/mL,0.125 µg/mL,8 µg/mL,0.125 µg/mL,MIC [11]: 0.25 µg/mL; MBC [12]: 16 µg/mL; MIC [12]: 0.125 µg/mL; MBC [13]: 4 µg/mL; MIC [13]: 0.125 µg/mL; MBC [14]: 16 µg/mL; MIC [14]: 0.125 µg/mL; MBC90 [15]: 16 µg/mL; MIC90 [15]: 0.25 µg/mL; MBC [16]: 16 µg/mL; MIC [16]: 0.25 µg/mL; MBC [17]: 16 µg/mL; MIC [17]: 0.125 µg/mL; MBC [18]: 16 µg/mL; MIC [18]: 0.25 µg/mL; MBC [19]: 8 µg/mL; MIC [19]: 0.125 µg/mL; MBC [20]: 4 µg/mL; MIC [20]: 0.125 µg/mL
